Measured values reported in PMC3667888 (Channels, 2013).
Positions count from the first letter of the chain named.

What was measured:
Assay type in all cases: cell-based
[1] = target: T1, wild-type Kv4.2/KChIP1b channels (Rattus norvegicus, UniProt Q63881)
T1 sequence (Q63881 1-630): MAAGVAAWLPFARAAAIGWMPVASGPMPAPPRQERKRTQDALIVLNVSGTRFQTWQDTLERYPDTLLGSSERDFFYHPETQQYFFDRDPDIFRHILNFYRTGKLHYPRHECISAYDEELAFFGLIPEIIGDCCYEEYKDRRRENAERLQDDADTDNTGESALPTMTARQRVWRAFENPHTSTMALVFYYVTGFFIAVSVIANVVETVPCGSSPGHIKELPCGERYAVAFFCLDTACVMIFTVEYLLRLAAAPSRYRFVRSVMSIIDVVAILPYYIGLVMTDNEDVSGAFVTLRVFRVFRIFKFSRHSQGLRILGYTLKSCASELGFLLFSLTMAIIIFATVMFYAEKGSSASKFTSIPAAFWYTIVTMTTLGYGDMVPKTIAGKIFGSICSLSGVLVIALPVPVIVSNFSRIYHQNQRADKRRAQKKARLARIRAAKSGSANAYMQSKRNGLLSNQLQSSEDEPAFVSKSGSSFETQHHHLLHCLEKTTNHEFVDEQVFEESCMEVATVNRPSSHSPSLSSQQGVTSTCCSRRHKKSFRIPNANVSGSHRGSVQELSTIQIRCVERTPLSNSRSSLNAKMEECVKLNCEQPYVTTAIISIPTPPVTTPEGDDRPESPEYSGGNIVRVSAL
Method in brief: (§1)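 Rat Kv4.2 (WT or QuikChange mutant) RNA co-injected equimolar with KChIP1b, 5–10 ng/oocyte, into Xenopus oocytes held 1–5 d at 17–19 °C. Two-electrode voltage clamp at room temperature in perfused Na/K methanesulfonate HEPES saline, pH 7.4–7.5, with P/−4 or P/−6 leak subtraction. Peak current at +40 mV (from −90 mV) after 10 min of 10 μM AA is expressed relative to pre-AA current. Mean ± SE, n = cells.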

[2] = target: T2, Kv4.2 V261F mutant channels (co-injected with KChIP1b) (Rattus norvegicus, UniProt Q63881, V261F); test: Two-electrode voltage clamp, V261F mutant Kv4.2/KChIP1b in Xenopus oocytes
T2 sequence (Q63881 1-630 V261F): T1 sequence (Q63881 1-630) with V261F
Method in brief: as §1

[3] = target: T3, Kv4.2 L313F mutant channels (co-injected with KChIP1b) (Rattus norvegicus, UniProt Q63881, L313F); test: Two-electrode voltage clamp, L313F mutant Kv4.2/KChIP1b in Xenopus oocytes; conditions: 10 µM AA
T3 sequence (Q63881 1-630 L313F): T1 sequence (Q63881 1-630) with L313F
Method in brief: as §1

[4] = read-out: inhibition of the peak K+ current

For `CCCCC/C=C\C/C=C\C/C=C\C/C=C\CCCC(=O)O` [AA, arachidonic acid], the “V1/2 of conductance-voltage curve with AA” value ([1]; 10 µM AA, WT) was −13.4 mV, the “rightward shift in V1/2 of the conductance-voltage relationship in the presence of AA” value ([1]; 10 µM AA, WT) was “+7 mV” and the “slope factor (k) of Boltzmann fit with AA” value ([1]; 10 µM AA, WT) was 12.1. For the same compound, the “decrease in Kv4.2 currents” value ([1]; 10 µM AA, n = 3, same batch of oocytes as Kv1.2/2.1, +40 mV test potential) was 30.7 ± 1.8%, the Kd ([1]; fitted Kd for AA inhibition of peak current, Hill equation, nH = 1, +40 mV, 1 to 300 µM AA, WT) was 21.1 µM and the inhibition at 10 µM [1, 4] was 30%. The “V1/2 of conductance-voltage curve with AA” value ([2]; 10 µM AA, V261F) was −17.1 mV, the “slope factor (k) of Boltzmann fit with AA” value ([2]; 10 µM AA, V261F) was 10.9 and the inhibition at 10 µM [2, 4] was 18%. The “sensitivity to AA” value [3] was “retained its sensitivity to AA”.
